Assay [1] deals with A549. Description: Induction of apoptosis in human A549 cells assessed as nuclear condensation at 1 uM after 48 hrs by Hoechst staining-based fluorescence microscopic analysis. The class given is functional, cell-based. An outline of the steps: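 10,000 A549 cells on coverslips, 24 h, then fresh medium with compound at 1 µM for 48 h. Vehicle control 0.001% DMSO. Hoechst 33258 added with 4% paraformaldehyde for 30 min at 37°C. Random fields imaged by fluorescence microscopy and scored qualitatively for chromatin condensation and nuclear fragmentation.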

In assay [2] the target is Tubulin. Description: Inhibition of tubulin (unknown origin) polymerization measured for 1 hr by fluorescence assay. The class given is protein-complex assay, Homo sapiens.
Assay [3] relates to A549. Description: Cell cycle arrest in human A549 cells assessed as accumulation at S phase at 0.5 uM after 48 hrs by propidium iodide staining-based flow cytometric analysis (reference value: 3.57%). The format is functional. Background: A flow cytometer gives signals particle by particle.
For assay [4], the system named is HeLa. Description: Anticancer activity against human HeLa cells after 48 hrs by MTT assay. The class given is functional, cell-based. The method, boiled down: (§1)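 MTT assay: 1×10⁴ cells/well seeded in DMEM with 10% FBS, 24 h at 37°C in CO₂ before dosing. Compounds diluted in medium, vehicle control included, 48 h exposure. MTT (5 mg/mL stock) added for 4 h, formazan dissolved in DMSO, absorbance read at 540 nm. IC50 averaged from three individual experiments.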
A general note: Tetrazolium assays rely on reduction of a dye to a coloured formazan, in cell work by metabolically active cells.

Assay [5] relates to A549. Description: Induction of apoptosis in human A549 cells assessed as caspase-3 activation at 1 to 2 uM after 48 hrs by ELISA relative to control. The format is functional. An outline of the steps: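 Colorimetric caspase-3 kit used. A549 cells treated 48 h at 1 and 2 µM, pelleted, washed in PBS, lysed 15 min, spun 15 min. Supernatant assayed by ELISA-based readout, fold change versus untreated control. Mean of two experiments, each in triplicate.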
In general terms: An ELISA detects its analyte on a solid surface through an enzyme-linked reagent.

The test system of assay [6] is A549. Description: Induction of apoptosis in human A549 cells assessed as DNA fragmentation at 1 uM after 48 hrs by agarose gel electrophoresis. The format is functional, cell-based. An outline of the steps:
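After 24 h settling, 1×10⁶ A549 cells/well treated 48 h at 1 µM. Pellet washed in PBS and lysed. Supernatant given SDS and RNase A for 2 h at 56°C, then proteinase K for 2 h at 37°C. DNA precipitated with ammonium acetate and cold ethanol at -80°C, washed in 80% ethanol, dissolved in TE. Laddering on 2% agarose gel.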

The subject of assay [7] is DU-145. Kind of assay: Anticancer activity against human DU145 cells after 48 hrs by MTT assay. The following applies: DU-145, 48 h. The class given is functional, cell-based. An outline of the steps: as §1
For assay [8], the system named is A549. Description: Cell cycle arrest in human A549 cells assessed as accumulation at G0/G1 phase at 1 uM after 48 hrs by propidium iodide staining-based flow cytometric analysis (reference value: 78.23%). The class given is functional.
The subject of assay [9] is A549. Kind of assay: Cell cycle arrest in human A549 cells assessed as accumulation at sub-G1 phase at 1 uM after 48 hrs by propidium iodide staining-based flow cytometric analysis (reference value: 6.47%). The format is functional.
In assay [10] the test system is A549. Description: Cell cycle arrest in human A549 cells assessed as accumulation at G2/M phase at 0.5 uM after 48 hrs by propidium iodide staining-based flow cytometric analysis (reference value: 11.73%). The class given is functional.
The subject of assay [11] is A549. Description: Cell cycle arrest in human A549 cells assessed as accumulation at sub-G1 phase at 0.5 uM after 48 hrs by propidium iodide staining-based flow cytometric analysis (reference value: 6.47%). The class given is functional.
Assay [12] deals with A549. Description: Anticancer activity against human A549 cells after 48 hrs by MTT assay. The format is functional, cell-based. The following applies: A549, 48 h. An outline of the steps:
as §1

Assay [13] deals with T1, Tubulin (Homo sapiens) (UniProt P68371+Q9H4B7+P0DPH7+P68366+Q13509+Q71U36+P04350+Q3ZCM7+P07437+P68363+Q9BQE3+Q6PEY2+Q13885+Q9BVA1+Q9BUF5). Kind of assay: Inhibition of alpha-tubulin polymerization in human A549 cells at 1 uM after 48 hrs by immunohistochemical analysis. The format is cell-based. An outline of the steps:
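A549 cells on coverslips treated 48 h at 1 µM. Fixed in 4% paraformaldehyde for 20 min, permeabilised with 0.2% Triton X-100 for 5 min, then methanol overnight. Blocked in 1% BSA, anti-α-tubulin (1:1000) 2 h at room temperature, FITC anti-mouse secondary 1 h. Microtubule network integrity examined by fluorescence microscopy.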

The subject of assay [14] is A549. Description: Cell cycle arrest in human A549 cells assessed as accumulation at S phase at 1 uM after 48 hrs by propidium iodide staining-based flow cytometric analysis (reference value: 3.57%). The class given is functional.
Assay [15] has as its system A549. Kind of assay: Cell cycle arrest in human A549 cells assessed as accumulation at G0/G1 phase at 0.5 uM after 48 hrs by propidium iodide staining-based flow cytometric analysis (reference value: 78.23%). The format is functional.
For assay [16], the system named is ACHN. Kind of assay: Anticancer activity against human ACHN cells after 48 hrs by MTT assay. The class given is functional, cell-based. The method, boiled down:
as §1

Assay [17] concerns the target T1, Tubulin (Homo sapiens). Description: Inhibition of tubulin (unknown origin) polymerization at 3 uM measured for 1 hr by fluorescence assay relative to control. The class given is protein-complex assay. The method, boiled down:
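Tubulin polymerization kit, fluorescence-reporter based. Reaction in PEM buffer with GTP, with or without compound at 3 µM final. Reporter incorporation followed as fluorescence increase (excitation 360 nm, emission 420 nm) for 1 h at 37°C. Mean of two experiments, each in triplicate.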

Assay [18] relates to HT-29. Kind of assay: Anticancer activity against human HT-29 cells after 48 hrs by MTT assay. The class given is functional, cell-based. The following applies: HT-29, 48 h. The method, boiled down:
as §1

The subject of assay [19] is A549. Kind of assay: Cell cycle arrest in human A549 cells assessed as accumulation at G2/M phase at 1 uM after 48 hrs by propidium iodide staining-based flow cytometric analysis (reference value: 11.73%). The class given is functional.

pIC50: −log10 of the molar value. The source made the active and inactive calls. The calls are words filed in the database; no cut-off is given here.

Here are results for one compound from ChEMBL document CHEMBL3259608, “Synthesis of a terphenyl substituted 4-aza-2,3-didehydropodophyllotoxin analogues as inhibitors of tubulin polymerization and apoptosis inducers” (Bioorg Med Chem, 2014).

The term pIC50 denotes the negative decadic logarithm of the IC50, by convention in mol/L. In general, inhibition refers to the share of the control response that was lost under treatment.

As to `O=C1OCC2=C1C(c1ccc(-c3ccc(-c4ccc(OC(F)(F)F)cc4)cc3)cc1)c1c(ccc3cn[nH]c13)N2` (centres undefined), the outcome in [1] and in assay [6] was Active. Moreover, the pIC50 in assay [2] is 5.53; in assay [4] it was 5.91; in assay [7], 6.01; in assay [12] it was 6.06; in assay [16] it was 6.02; in assay [18], 6.00. Also, the Activity is listed as 2.39% in assay [3]; 38.41% in assay [8]; 1.01% in [9]; 32.01% in assay [10]; 1.08% in assay [11]; 2.35% in assay [14]. In addition, the Activity in [15] turned out to be 64.52%; in [19], 58.23%. Further, the “fold change (FC)” value in [5] is recorded as 3. For the same compound, the inhibition entry in [13] is “Active”. In addition, the inhibition in assay [17] is 60.1%.
